The source made the active and inactive calls. No cut-off for these calls is given here.
Key:
[1] = target: T1, Oxysterols receptor LXR-beta (Homo sapiens) (UniProt P55055); assay: Antagonist activity at human GAL4N-fused LXRbeta LBD expressed in HEK293 cells assessed as reduction in T0901317-induced transactivation activity at 20 uM after 24 hrs by luciferase reporter gene assay; assay type: cell-based
T1 sequence (whole entry): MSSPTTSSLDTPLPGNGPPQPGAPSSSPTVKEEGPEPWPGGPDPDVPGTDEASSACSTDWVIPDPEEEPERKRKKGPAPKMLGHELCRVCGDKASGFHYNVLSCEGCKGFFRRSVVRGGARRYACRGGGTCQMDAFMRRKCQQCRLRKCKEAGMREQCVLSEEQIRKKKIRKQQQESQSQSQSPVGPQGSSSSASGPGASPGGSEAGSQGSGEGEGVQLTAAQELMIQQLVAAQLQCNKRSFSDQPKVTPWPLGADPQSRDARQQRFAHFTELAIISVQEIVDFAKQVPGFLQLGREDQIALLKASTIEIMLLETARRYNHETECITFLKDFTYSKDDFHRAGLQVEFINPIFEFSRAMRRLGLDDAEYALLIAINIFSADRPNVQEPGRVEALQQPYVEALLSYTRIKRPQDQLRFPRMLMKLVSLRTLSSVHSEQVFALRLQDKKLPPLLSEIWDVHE

[2] = target: T2, Nuclear receptor ROR-gamma (Homo sapiens) (UniProt P51449); assay: Antagonist activity at human RORgamma1 expressed in HEK293 cells at 20 uM after 24 hrs by luciferase reporter gene assay; assay type: cell-based
T2 sequence (whole entry): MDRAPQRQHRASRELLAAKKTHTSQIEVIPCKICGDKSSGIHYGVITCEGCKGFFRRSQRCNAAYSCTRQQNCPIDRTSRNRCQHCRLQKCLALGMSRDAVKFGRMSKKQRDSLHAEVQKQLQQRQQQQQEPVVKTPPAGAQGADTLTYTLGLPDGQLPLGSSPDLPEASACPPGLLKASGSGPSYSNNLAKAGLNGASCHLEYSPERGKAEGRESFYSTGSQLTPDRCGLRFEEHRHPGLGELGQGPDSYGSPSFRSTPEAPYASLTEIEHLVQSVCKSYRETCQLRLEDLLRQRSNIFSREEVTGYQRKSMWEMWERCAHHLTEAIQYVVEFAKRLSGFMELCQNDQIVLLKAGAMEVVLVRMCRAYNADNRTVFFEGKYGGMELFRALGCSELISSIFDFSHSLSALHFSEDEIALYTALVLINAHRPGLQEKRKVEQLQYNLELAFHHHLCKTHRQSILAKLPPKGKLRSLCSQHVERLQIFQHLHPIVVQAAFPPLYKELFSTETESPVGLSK
Outline: (§1)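 Inverse agonism at RORα, RORβ or RORγ measured by reporter gene assay.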

Androgen receptor = target: T3, Androgen receptor (Homo sapiens, UniProt P10275); assay: Antagonist activity at human CMX-AR expressed in HEK293 cells assessed as reduction in dihydrotestosterone-induced transactivation activity after 24 hrs by luciferase reporter gene assay; assay type: cell-based
T3 sequence (P10275 whole entry): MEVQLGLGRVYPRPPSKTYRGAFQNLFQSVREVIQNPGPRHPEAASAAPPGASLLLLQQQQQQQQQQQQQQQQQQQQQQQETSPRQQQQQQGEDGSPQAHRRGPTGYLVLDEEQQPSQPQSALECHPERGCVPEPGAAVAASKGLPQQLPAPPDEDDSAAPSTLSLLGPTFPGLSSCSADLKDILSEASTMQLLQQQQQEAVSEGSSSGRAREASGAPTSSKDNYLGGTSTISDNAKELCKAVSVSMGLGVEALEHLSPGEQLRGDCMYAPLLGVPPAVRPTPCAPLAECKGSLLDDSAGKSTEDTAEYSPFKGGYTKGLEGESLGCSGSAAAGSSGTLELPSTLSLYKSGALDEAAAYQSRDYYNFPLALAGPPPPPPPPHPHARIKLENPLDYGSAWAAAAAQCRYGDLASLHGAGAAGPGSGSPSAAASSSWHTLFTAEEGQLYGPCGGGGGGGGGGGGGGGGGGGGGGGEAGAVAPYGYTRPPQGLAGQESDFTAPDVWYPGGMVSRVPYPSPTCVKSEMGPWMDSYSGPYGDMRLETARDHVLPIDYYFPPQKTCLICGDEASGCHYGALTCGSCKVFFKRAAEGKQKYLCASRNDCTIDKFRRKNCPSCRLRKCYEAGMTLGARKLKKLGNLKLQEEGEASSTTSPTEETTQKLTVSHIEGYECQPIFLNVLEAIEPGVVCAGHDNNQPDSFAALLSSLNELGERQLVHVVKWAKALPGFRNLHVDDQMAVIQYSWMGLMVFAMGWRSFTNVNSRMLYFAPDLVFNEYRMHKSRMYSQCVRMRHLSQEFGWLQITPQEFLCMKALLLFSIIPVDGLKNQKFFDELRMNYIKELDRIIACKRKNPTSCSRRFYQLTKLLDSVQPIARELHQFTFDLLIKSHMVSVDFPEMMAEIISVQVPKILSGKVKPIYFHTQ
Outline: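 AR antagonism measured by reporter gene assay with dihydrotestosterone (0.3 nM) as agonist.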

[3] = target: T4, Oxysterols receptor LXR-beta (Homo sapiens, UniProt P55055); assay: Antagonist activity at human GAL4N-fused LXRbeta LBD expressed in HEK293 cells assessed as reduction in T0901317-induced transactivation activity after 24 hrs by luciferase reporter gene assay; assay type: cell-based
T4 sequence (P55055 whole entry): T1 sequence (whole entry)

[4] = target: T5, Nuclear receptor ROR-gamma (Homo sapiens, UniProt P51449); assay: Antagonist activity at human RORgamma1 expressed in HEK293 cells after 24 hrs by luciferase reporter gene assay; assay type: cell-based; outline: as §1
T5 sequence (P51449 whole entry): T2 sequence (whole entry)

[5] = Apparent permeability across apical to basolateral side in human Caco2 cells at 10 uM; assay type: ADME, cell-based; conditions: caco-2, 10 µM
[6] = Stability in human liver microsomes at 0.1 uM by LC-MS/MS analysis; assay type: ADME, microsome

Activity [1] | Activity [2] | IC50 (Androgen receptor) [µM] | IC50 [3] [µM] | IC50 [4] [µM] | Papp [5] | Stability [6] | SMILES
inactive | inactive | 1.8 | – | – | – | – | Cc1cc(C(O)(C(F)(F)F)C(F)(F)F)cc2c1[nH]c(=O)c1cc(F)ccc12
– | inactive | – | > 20 | – | – | – | Cc1cc(C(O)(C(F)(F)F)C(F)(F)F)cc2c3ccc(F)cc3c(=O)n(C)c12
– | – | > 20 | > 20 | > 20 | Permeable | Stable | Cc1cc(C(O)(C(F)(F)F)C(F)(F)F)cc2c1[nH]c(=O)c1ccccc12

— ChEMBL document CHEMBL4145662, “Novel Nonsteroidal Progesterone Receptor (PR) Antagonists with a Phenanthridinone Skeleton” (ACS Med Chem Lett, 2018)
